Source: PubChem (several laboratories)
This is a sample that favours compounds with a hit; in the whole collection about 1.5% have one here.
VLA-4 inh: inhibition in human VLA-4 binding assay, primary screen, VLA-4 allosteric modulator project, MLPCN library, flow cytometry, VLA-4 expressing cells; ligand binding flow cytometry; inhibition, % (about 7 µM as worked out from the volumes in the protocol); 330,000 tested, 0.2% active; Integrin alpha-4 (Homo sapiens), P13612; in the data active = inhibition above about 50%
CHT allo act: CHT positive allosteric modulators, primary screen, cell-based, membrane potential dye, choline EC20. CHT-expressing cells; hits give high values; LV-AA mutant CHT in HEK293 cells. B-score at 10 µM. 310,000 tested, 0.49% active. AID 488977, 2010;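 active = initial fluorescence not abnormally high and integrated response B-score, plate-corrected, over 3 SD above library mean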
Target sequence (Q9GZV3 whole entry, looked up): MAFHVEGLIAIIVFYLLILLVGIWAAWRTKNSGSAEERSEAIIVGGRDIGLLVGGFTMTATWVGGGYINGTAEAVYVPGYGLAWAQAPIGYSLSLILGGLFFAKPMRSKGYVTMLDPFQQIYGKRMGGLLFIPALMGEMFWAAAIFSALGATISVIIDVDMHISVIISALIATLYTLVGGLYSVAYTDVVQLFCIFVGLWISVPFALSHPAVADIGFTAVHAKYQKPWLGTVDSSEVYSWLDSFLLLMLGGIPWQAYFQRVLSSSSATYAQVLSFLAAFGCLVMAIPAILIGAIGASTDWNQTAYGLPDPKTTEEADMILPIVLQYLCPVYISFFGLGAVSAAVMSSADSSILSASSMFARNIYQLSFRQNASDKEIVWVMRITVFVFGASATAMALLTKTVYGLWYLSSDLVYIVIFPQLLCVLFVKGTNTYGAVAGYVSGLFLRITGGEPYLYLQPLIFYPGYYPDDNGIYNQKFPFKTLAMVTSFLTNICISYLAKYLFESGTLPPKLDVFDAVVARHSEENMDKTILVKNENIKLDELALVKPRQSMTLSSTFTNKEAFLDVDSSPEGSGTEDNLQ
T cell HTS: modulators of CD8 T cell-vesicle binding, primary screen, mouse 2C CD8+ T cells, flow cytometry; 330,000 tested, 0.068% active; AID 2052, 2009; response (vesicle binding), % at 7 µM; 2C CD8+ T cell-vesicle binding; hits give low values;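 active = response, share of CD8 T cells binding vesicles, and their 90th percentile fluorescence all below set limits, cut at about 80% in these data, passing the limit was not always enough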;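 note: values below 100% mean blocked vesicle binding to the CD8+ T cells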
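Incubation: binding step 1.5 h, 37 °C, antibody labelling 20 min, ice; system: murine 2C transgenic CD8+ T lymphocytes; technique: cytometric PE anti-B7-1 and Alexa647 anti-CD8 signals after 1% paraformaldehyde fixation; also added: QL9-charged Drosophila Ld/ICAM-1/B7-1 vesicles; control set: naked versus QL9-loaded vesicles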
CHT block: inhibitors of human choline transporter CHT; 310,000 tested, 0.86% active; CHT-expressing cells, membrane potential dye, choline response; hits give low values; B-score at 10 µM; High affinity choline transporter 1 (Homo sapiens), Q9GZV3;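 active = B-score over 3 SD under the library average, and starting fluorescence ratio not unusually high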;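 note: choline stimulus applied at its EC90 after an EC20 pre-addition; B-score computed on integrated fluorescence ratio after choline addition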
CHT activ conf: CHT activators, confirmation, cell-based, membrane potential dye, duplicate; shares compounds with CHT allo act; CHT-expressing cells, membrane potential dye fluorescence (FDSS); % of choline EC20–EC90 response window; HEK293 expressing CHT LV-AA mutant; choline added at its EC20; activation, % at 10 µM; 2,500 tested, 91% active;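 active = primary screen active, with duplicate mean activation above negative control mean plus 3 SD, cut at about 11% in these data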
HEK293 MP dye: membrane potential response in parental HEK293 cells, counter-screen for CHT activator project, cell-based, membrane potential dye; shares compounds with CHT allo act; membrane potential dye fluorescence (FDSS); measured after EC20 choline addition; ratio readout change at 10 µM, hits read low; 2,500 tested, 62% active;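 active = duplicate-averaged ratio beyond 3 SD from buffer wells, up or down, though filed actives are nearly all decreases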
Hits are given with their value; - = inactive; . = no result given.

SMILES	VLA-4 inh	CHT allo act	T cell HTS	CHT block	CHT activ conf	HEK293 MP dye
CC(CC12CC3CC(CC(C3)C1)C2)NCc1ccccc1O (centres undefined)	-	-	-	-	-	-
c1ccc2c(SCc3cn4ccccc4n3)nncc2c1	-	7.7	-	-	39	-37
Cn1cc(S(=O)(=O)N2CCN(c3ccccc3)CC2)c(=O)n(C)c1=O	-	-	-	-	.	.
C=CCSc1nnc2c(n1)OC(C)=Nc1ccc(Br)cc1-2	-	-	-	-	.	.
COC(=O)COc1ccc(-c2ccccc2)cc1C=O	-	20	-	-	-	-
Nc1nonc1C(=O)NCCNCc1cc(Br)ccc1OCc1ccccc1F	-	-	-	-	22	-
Cc1c(C)n(Cc2ccccc2)c2ncnc(NCCCN(C)C)c12	-	-	-	-	26	-39
Cc1c(C(=O)N/N=C/c2cccnc2)nnn1-c1nonc1N	-	-	-	-	31	-45
Cc1cc(OC(C)C(=O)NCCCn2ccnc2)c2c(C)cc(=O)oc2c1 (centres undefined)	-	-	-	-	45	-39
Cn1c(=O)c2c(-c3ccccc3)n(CCCN3CCOCC3)cc2n(C)c1=O	-	-	-	-	79	-52
CC(NCc1ccccc1O)c1ccccc1 (centres undefined)	-	-	-	-	.	.
O=C(Nc1ccc(-n2cnnn2)cc1)C1CCCCC1	-	9.1	-	-	35	-33
Cc1ccnc(SCCn2c(N3CCN(C)CC3)nc3c2c(=O)n(C)c(=O)n3C)n1	-	-	-	-	.	.
CC(C)CC(C(=O)N1CCc2ccccc2C1)N1C(=O)c2ccccc2C1=O (centres undefined)	-	-	-	-	39	-
COc1ccc(C2=NN(C(=O)c3cccs3)C(O)(C(F)(F)F)C2)cc1 (centres undefined)	-	-	-	-	.	.
COc1ccc(C(CCNC(C)c2ccccc2)C(C)C)cc1 (centres undefined)	-	-	-	-	.	.
Cc1nn2c3ccccc3n(CCN3CCCCC3)c2nc1=O	-	7.1	-	-	39	-42
Clc1ccccc1-c1nn2c(-c3ccccn3)nnc2s1	-	-	-	-	43	-38
COc1ccc(OC)c2nc(-c3ccncc3)ccc12	-	-	-	-	52	-52
CCOC(=O)c1nc2cc3n(c(CC(C)C)c-2c1C)CC(C)=C3C	-	-	-	-	44	-40
COc1ccc(NC(=O)/C(C#N)=C/c2ccc(OCCN3CCOCC3)c(OC)c2)c(OC)c1	-	-	-	-	.	.
CCOc1ccc(NC(=O)c2cccc(NC(=O)c3ccccc3)c2)cc1	-	-	-	-	.	.
CC1CN(C(=O)CCC(=O)NCc2ccccc2Cl)c2ccccc2S1 (centres undefined)	-	-	-	-	.	.
COc1ccc2sc(-c3ccccc3OC)c(-c3ccc(OC)nc3)c2c1	-	.	-	.	.	.
O=C(Nc1cc(Cl)ccc1-n1cncn1)c1cc(F)c(F)c(F)c1F	-	-	-	-	.	.
SMILES	VLA-4 inh	CHT allo act	T cell HTS	CHT block	CHT activ conf	HEK293 MP dye
CC1=NN(c2ccc(C(=O)O)cc2)C(=O)/C1=C/c1ccc(-c2ccccc2F)o1	-	-	-	-	.	.
CCOc1cc(NC(=S)Nc2ccccc2OC)c(OCC)cc1NC(=O)c1ccccc1C	-	-	-	-	.	.
COc1cc(/C=C2\SC(=S)N(NC(=O)c3ccc(O)c(OC)c3)C2=O)ccc1O	-	-	-	-	.	.
COc1ccc(NC(=O)c2cc([N+](=O)[O-])ccc2N2CCN(C)CC2)cc1	-	8.4	-	-	52	-64
Cc1c(N(C)C)nc2ccccc2c1N	-	7	-	-	53	-58
CCC1CCCCN1CCCNC(=O)CN1C(=O)CSc2ccc(S(=O)(=O)N3CCOCC3)cc21 (centres undefined)	-	-	-	-	.	.
CC(NC(=O)Nc1ccccc1F)C(C)(C)C (centres undefined)	-	-	-	-	.	.
CN(C)C(=O)c1cc(C(=O)c2ccc(F)cc2Cl)c[nH]1	-	-	-	-	.	.
C=CCOc1ccc(Br)cc1CNCCCN1CCOCC1	-	-	-	-	29	-
Cc1ccc(N=C(N)N=C(N)N)c(C)c1	-	-	-	-	.	.
CC1=Nc2cccc3cccc(c23)N1	-	-	-	-	33	-39
Cc1cc(NC(=O)CSc2ccc3nnc(-c4cccnc4)n3n2)no1	-	9.3	-	-	49	-42
CCOC(=O)c1c(CN2CCN(C)CC2)n(C)c2cc(Br)c(OC)cc12	-	-	-	-	39	-55
COc1ccc(-c2nc(CN3CCC(C(=O)N4CCc5ccccc54)CC3)c(C)o2)cc1OC	-	-	-	-	39	-38
CN(C)c1ccnc2sc3c(NCC(O)CO)ncnc3c12 (centres undefined)	-	6.7	-	-	50	-44
COc1ccc(C)cc1Nc1n[n+](-c2ccccc2)c(-c2ccc(OC)c(OC)c2OC)s1	-	9.9	-	-	15	-
c1ccc(CN2CCC(Nc3nc(-c4cccs4)nc4ccccc34)CC2)cc1	-	-	-	-	23	-48
CCc1cc(=O)oc2cc(OS(C)(=O)=O)ccc12	-	-	-	-	.	.
COc1ccc(CN2CCc3c([nH]c4ccccc34)C2)c(OC)c1C	-	-	-	-	32	-
C[n+]1cn(Cc2cc(Cl)ccc2OC(F)F)c2ccccc21	-	7.3	-	-	54	-
C=CCn1c(CSc2nc3ccccc3s2)nnc1SCC(=O)NCc1cccnc1	-	-	-	-	.	.
Nn1c(SCC(=O)Nc2ccc(OC(F)F)cc2)nnc(Cc2ccccc2)c1=O	-	-	-	-	.	.
Cc1cc(=O)oc2c(C)c(OCC(=O)NCCCn3ccnc3)ccc12	-	-	-	-	58	-52
CCCCCOc1ccc(NC2=CC(=O)CCC2)cc1	-	-	-	-	.	.
CC[C@@]1(C(=O)OC)N[C@H](CN(C)S(=O)(=O)c2ccccc2)[C@@H]2C(=O)N(Cc3ccccc3)C(=O)[C@@H]21	-	.	-	.	.	.
Cc1nc(NC(=O)c2cccnc2Cl)sc1C	-	-	-	-	.	.
CC(=O)c1ccc(NC(=O)CSc2ccc3nnc(-c4ccccn4)n3n2)cc1	-	-	-	-	49	-46
COc1ccc(/C=N/Nc2ccccn2)cc1O	-	-	-	-	35	-48
COc1ccc(C(=O)NNC(=O)CN2CCC(n3nnc4cc(F)ccc43)CC2)cc1	-	-	-	-	.	.
